ChEMBL document CHEMBL1926568, “Synthesis, biological evaluation and mechanistic studies of totarol amino alcohol derivatives as potential antimalarial agents” (Bioorg Med Chem, 2012)
The source made the active and inactive calls. The calls are words filed in the database; no cut-off is given here.

Experiments:
Plasmodium falciparum [1] = experiment: Antiplasmodial activity against chloroquine-sensitive Plasmodium falciparum D10 after 48 hrs by lactate dehydrogenase assay; format: functional, organism-based; settings: D10, 48 h
Method in brief: (§1)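 P. falciparum D10 (CQ-sensitive) and K1 (CQ-resistant) kept in continuous in vitro culture, synchronized with 5% D-sorbitol at ring stage when needed; growth read by parasite lactate dehydrogenase assay; each compound run in duplicate on two separate occasions.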

Plasmodium falciparum [2] = experiment: Antiplasmodial activity against chloroquine-resistant Plasmodium falciparum K1 after 48 hrs by lactate dehydrogenase assay; format: functional, organism-based; settings: K1, 48 h; method in brief: as §1
Plasmodium falciparum [3] = experiment: Resistance index, ratio of IC50 for chloroquine-resistant Plasmodium falciparum K1 to IC50 for chloroquine-sensitive Plasmodium falciparum D10; format: functional
Method in brief: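 Resistance index computed as IC50 (K1)/IC50 (D10), both from the pLDH assay, each run in duplicate on two separate occasions.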

CHO = experiment: Cytotoxicity against CHO cells after 48 hrs by MTT assay; format: cell-based; settings: Cricetulus griseus
Method in brief: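 CHO cells in DMEM:Ham's (1:1) with 10% heat-inactivated FCS and gentamicin, 37 °C, 5% CO2; 1×10^4 cells/well seeded 24 h, then serial dilutions from DMSO stocks (100–0.01 µg/ml) for 48 h, with medium and DMSO controls.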

[4] = Selectivity index, ratio of IC50 for CHO cells to IC50 for chloroquine-sensitive Plasmodium falciparum D10; format: toxicity, cell-based; settings: hamster, CHO cells (cytotoxicity) versus Plasmodium falciparum D10; read-out: Ratio IC50
[5] = Selectivity index, ratio of IC50 for CHO cells to IC50 for chloroquine-resistant Plasmodium falciparum K1; format: toxicity, cell-based; settings: hamster, CHO cells (cytotoxicity) versus Plasmodium falciparum K1; read-out: Ratio IC50
Plasmodium falciparum [6] = experiment: Antiplasmodial activity against Plasmodium falciparum schizonts assessed as parasitemia at IC50 concentration treated until all schizonts had burst and invasion was assumed to have occurred by Giemsa staining-based microscopy (reference value: 8.83%); format: functional
Plasmodium falciparum [7] = experiment: Antiplasmodial activity against Plasmodium falciparum schizonts assessed as change in parasitemia at IC50 concentration treated until all schizonts had burst and invasion was assumed to have occurred by Giemsa staining-based microscopy relative to control; format: functional
Erythrocyte [8] = experiment: Induction of [3H]-chloroquine accumulation in erythrocytes infected with chloroquine-resistant Plasmodium falciparum K1 trophozoites at 5 uM pre-incubated for 15 mins before exposure to [3H]-chloroquine measured after 1 hr by liquid scintillation counting relative to control; format: functional
Method in brief: (§2)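 Synchronized K1-infected erythrocytes at trophozoite stage (1% hematocrit, 5% parasitemia) preincubated with test compound 15 min at 37 °C, then 4 nM 3H-CQ for 1 h at 37 °C; cells spun through dibutylphthalate, pellet digested and counted by liquid scintillation; accumulation expressed relative to untreated control; verapamil 5 µM positive control.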

[9] = Cytotoxicity in un-parasitized erythrocytes assessed as morphological changes at 6.25 ug/ml after 48 hrs by phase contrast microscopy; format: cell-based; settings: erythrocyte
Method in brief: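 Unparasitized erythrocytes (hematocrit 2%) held 48 h with 6.25 µg/ml compound (diluted from 100 µg/ml stocks), then fixed with 1% glutaraldehyde in paraformaldehyde; cell shape of 20 µl samples examined by phase-contrast light microscopy at ×1000.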

Erythrocyte [10] = experiment: Induction of [3H]-chloroquine accumulation in erythrocytes infected with chloroquine-resistant Plasmodium falciparum K1 trophozoites at 1 ug/ml pre-incubated for 15 mins before exposure to [3H]-chloroquine measured after 1 hr by liquid scintillation counting relative to control; format: functional, cell-based; method in brief: as §2

| Compound | IC50 (Plasmodium falciparum [1]) | IC50 (Plasmodium falciparum [2]) | Ratio IC50 (Plasmodium falciparum [3]) | IC50 (CHO) | selectivity ratio [4] | selectivity ratio [5] | Activity (Plasmodium falciparum [6]) | Activity (Plasmodium falciparum [7]) | fold change (FC) (Erythrocyte [8]) | Activity [9] | Activity (Erythrocyte [10]) |
| --- | --- | --- | --- | --- | --- | --- | --- | --- | --- | --- | --- |
| CCN(CC)CC(O)COc1ccc2c(c1C(C)C)CC[C@H]1C(C)(C)CCC[C@]21C (stereo partly specified) | 0.61 µM | 0.63 µM | 1.04 | 7.73 µM | 12.7 | 12.2 | – | – | – | – | – |
| OC(CNCc1ccccc1)COc1cccc2ccccc12 (racemic) | 5.18 µM | 0.73 µM | 0.14 | 8.27 µM | 1.6 | 11.2 | 10.24% | 1.41% | – | – | – |
| CCOc1ccccc1N1CCN(CC(O)COc2ccc3c(c2C(C)C)CC[C@H]2C(C)(C)CCC[C@]32C)CC1 (stereo partly specified) | 1.62 µM | 1.01 µM | 0.62 | 183 µM | 113 | 181 | – | – | – | – | – |
| CC(C)c1c(OCC(O)CN2CCCCC2)ccc2c1CC[C@H]1C(C)(C)CCC[C@]21C (stereo partly specified) | 1.08 µM | 0.75 µM | 0.7 | 2.99 µM | 2.8 | 4 | – | – | – | – | – |
| CC(C)c1c(OCC(O)CN2CCN(c3ccccc3Cl)CC2)ccc2c1CC[C@H]1C(C)(C)CCC[C@]21C (single isomer, unassigned) | 3.25 µM | 0.94 µM | 0.23 | 186 µM | 57.3 | 207 | – | – | – | – | – |
| OC(CNCc1ccccc1)COc1ccc2ccccc2c1 (racemic) | 6.77 µM | 13.5 µM | 2 | 123 µM | 18.2 | 9.1 | – | – | – | – | – |
| Oc1ccc2ccccc2c1 [BETANAPHTHOL] | > 100 µM | – | – | – | – | – | – | – | – | – | – |
| COc1ccc(CCN(C)CCCC(C#N)(c2ccc(OC)c(OC)c2)C(C)C)cc1OC (stereo unspecified) | – | – | – | – | – | – | – | – | >3 | – | – |
| c1ccc2c(OCC3CO3)cccc2c1 (stereo unspecified) | > 100 µM | – | – | – | – | – | – | – | – | – | – |
| CN1CCN(CC(O)COc2ccccc2)CC1 (racemic) | > 100 µM | – | – | – | – | – | – | – | – | – | – |
| Oc1ccccc1 [PHENOL] | > 100 µM | – | – | – | – | – | – | – | – | – | – |
| c1ccc(OCC2CO2)cc1 (stereo unspecified) | 77 µM | – | – | – | – | – | – | – | – | – | – |
| CC(C)c1c(OCC(O)CN2C(=O)c3ccccc3C2=O)ccc2c1CC[C@H]1C(C)(C)CCC[C@]21C (stereo partly specified) | 9.55 µM | 48.3 µM | 5.06 | – | – | – | – | – | – | – | – |
| CC(C)NCC(O)COc1cccc2ccccc12 (racemic) [PROPRANOLOL] | – | – | – | – | – | – | 5.35% | -3.48% | – | – | – |
| CC(C)NCC(O)COc1ccc2c(c1C(C)C)CC[C@H]1C(C)(C)CCC[C@]21C (stereo partly specified) | 1.05 µM | 0.17 µM | 0.14 | 1.28 µM | 1.2 | 8.7 | 5.43% | -3.4% | – | Non-toxic | – |
| OC(COc1cccc2ccccc12)CN1CCN(c2ccccc2Cl)CC1 (racemic) | > 100 µM | – | – | – | – | – | – | – | – | – | – |
| CN1CCN(CC(O)COc2ccc3ccccc3c2)CC1 (racemic) | 42.9 µM | 8.21 µM | 0.19 | 149 µM | 3.5 | 18.1 | – | – | – | – | – |
| Oc1cccc2ccccc12 [1-NAPHTHOL] | 56.5 µM | – | – | – | – | – | – | – | – | – | – |
| CC(C)c1c(OCC(O)CN2CCOCC2)ccc2c1CC[C@H]1C(C)(C)CCC[C@]21C (mixture of isomers) | 2.07 µM | 0.56 µM | 0.27 | 5.61 µM | 2.7 | 10 | – | – | – | – | – |
| CC(C)c1c(OCC(O)CN2CCN(C)CC2)ccc2c1CC[C@H]1C(C)(C)CCC[C@]21C (stereo partly specified) | 1.36 µM | 1.39 µM | 1.03 | 3.73 µM | 2.7 | 2.7 | – | – | – | Toxic | Active |
| CN1CCN(CC(O)COc2cccc3ccccc23)CC1 (racemic) | 41.8 µM | 7.23 µM | 0.17 | 261 µM | 6.2 | 36.1 | – | – | – | – | – |
| CC(C)c1c(O)ccc2c1CC[C@H]1C(C)(C)CCC[C@]21C [TOTAROL] | 11.8 µM | 11.7 µM | 0.99 | 170 µM | 14.5 | 14.6 | – | – | – | – | – |
| CC(C)c1c(OCC(O)CNCc2ccccc2)ccc2c1CC[C@H]1C(C)(C)CCC[C@]21C (stereo partly specified) | 6.47 µM | 0.65 µM | 0.1 | 14.4 µM | 2.2 | 22.3 | 8.31% | -0.52% | – | Non-toxic | – |
| CC(C)c1c(OCC(O)CN2CCN(c3ccccc3)CC2)ccc2c1CC[C@H]1C(C)(C)CCC[C@]21C (stereo partly specified) | 2.56 µM | 1.81 µM | 0.71 | 105 µM | 41.2 | 58.1 | – | – | – | – | – |
| CC(C)c1c(OCC(O)CN2CCN(c3ccnc4cc(Cl)ccc34)CC2)ccc2c1CC[C@H]1C(C)(C)CCC[C@]21C (single isomer, unassigned) | 1.42 µM | 0.93 µM | 0.64 | 94.2 µM | 67.3 | > 100 | – | – | – | – | – |
| CC(C)c1c(OCC2CO2)ccc2c1CC[C@H]1C(C)(C)CCC[C@]21C (stereo partly specified) | 10.3 µM | 14 µM | 1.36 | – | – | – | – | – | – | – | – |
